PubChem BioAssay AID588788 (The Scripps Research Institute Molecular Screening Center, 2011)
Calls of active or inactive are those of the source.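 The calls were made as follows: active = compound seen by mass spectrometry to covalently label the enzyme's active site serine; inactive = no covalent labeling seen.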

Target: Platelet-activating factor acetylhydrolase (Homo sapiens) (UniProt Q13093)
Experiment: covalent active-site labeling of pPAFAH, late-stage follow-up, mechanism study, biochemical, LC-MS/MS (AID 588788)
Details: purified recombinant pPAFAH
How it was run: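 Material: recombinant human pPAFAH hydrophobic-patch triple mutant; Input: pPAFAH at 40 µM before compound addition; Schedule: Enzyme–compound incubation 60 min at 37 °C, overnight tryptic digestion; Benchmarks: DMSO-only enzyme sample; Medium: DPBS buffer; Read-out: covalent +253.12152 Da adduct on catalytic serine, 1% peptide FDR; Compound dosing: one dose, 100 µM final.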

Sequence of Platelet-activating factor acetylhydrolase (Homo sapiens) (Q13093 42-441 I120A/L123A/L124A limits assumed): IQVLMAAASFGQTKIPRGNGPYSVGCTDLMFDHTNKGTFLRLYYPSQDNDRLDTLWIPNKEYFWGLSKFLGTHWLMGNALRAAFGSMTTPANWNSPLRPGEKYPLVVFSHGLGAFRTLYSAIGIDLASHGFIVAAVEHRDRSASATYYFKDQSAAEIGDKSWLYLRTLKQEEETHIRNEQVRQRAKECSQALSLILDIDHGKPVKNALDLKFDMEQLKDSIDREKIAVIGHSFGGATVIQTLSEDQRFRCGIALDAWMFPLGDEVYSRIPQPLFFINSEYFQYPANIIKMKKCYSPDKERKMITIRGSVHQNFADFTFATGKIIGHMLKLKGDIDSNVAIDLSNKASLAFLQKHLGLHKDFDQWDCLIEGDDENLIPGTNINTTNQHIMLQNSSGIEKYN

Cc1cc(N2CCN(C(=O)Oc3ccc(-c4ccccc4)cn3)CC2)c2ccccc2n1
outcome: active; covalent
